Experimental data from the RNAGym collection of RNA variant scans (doi:10.1126/science.aae0568).
This sample holds only a part of the variants without activity.

B1: tRNA (parent)
chain: GUUCCGUUGGCGUAAUGGUAACGCGUCUCCCUCCUAAGGAGAAGACUGCGGGUUCGAGUCCCGUACGGAACG

Variants of: B1
Test: yeast fitness relative to wild type (ratio to wild type); higher = fitter; tRNA-Arg(CCU), competitive growth, 37 C, YPD
Method in brief: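 Gene amplicons from the start population and from each of six end populations were read by 100-nucleotide paired-end sequencing. Those end populations came from pooled Saccharomyces cerevisiae strains carrying tRNA-Arg(CCU) gene variants at the native locus, competed in YPD at 37°C for 24 hours. Fitness relative to wild type was worked out from changes in genotype frequencies. Genotypes needed ≥ 100 starting reads, and estimates < 0.5 were set to 0.5.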

| Variant | yeast fitness |
| --- | --- |
| GUUCCGUUGGUGUUAUGGUAACGGGUCUCCCUCCUAAGGAGAAAACUGUGGGUUCGAGUCCCGUACGGAACG [C11U A14U C24G G44A C49U] | ≤ 0.5 |
| GUUCCGUUGGCGUAAUGGUAACGCGUCUCCCUCCUAAGGAGAAGAAUGCGGGUUCGAGUGCCGUACGGAACG [C46A C60G] | 0.684 |
| GUUCCGUUGGCGUAAUGGUAACGCGUCUCCCUCCUAAGGAGAAGACUGCGGGUCCGCGUCCCGUACGGAACG [U54C A57C] | 0.619 |
| GUUCAGUUGGCGUAAUGGUAAUGCGUGUCGCUCCUAAGGAGAAGACUGCGGGUUCGUGUCCCGUACGGAACG [C5A C22U C27G C30G A57U] | ≤ 0.5 |
| GUUCCGUUGGCGUAAUGGUAACGGCUAUCCCUCCUAAGGCGAAGACUGCGAGUUCGAGUCCCGUACGGAACG [C24G G25C C27A A40C G51A] | ≤ 0.5 |
| GUUCCGUUGGCGUAAGGGUAACGCGUCUCCCUCCUAAGGAGAAGACUGCGGGUUCUAGUCCCGUACGGAACG [U16G G56U] | 0.706 |
| GUUCCGUUGGCGUAGUGGUAACGCGUCUCCCUCCUAACGAGAAGACUGCGGGUUCGAGUCCCGUAUGGAACG [A15G G38C C66U] | ≤ 0.5 |
| GUUCUGUUGGCGUAAUGGUAACGCGUCACCCUCUUAAGGAGAAGACUGCGGGUUCGAGUCUCGUACGGAACG [C5U U28A C34U C61U] | ≤ 0.5 |
| GUUCCGUUGGCGUAAUGGUAACGCGGCUCCCUCCUAAGGAGAAGACUGCGGGUUCGAGUCCCGUACAGAACG [U26G G67A] | 0.81 |
| GUUCCGUUGGCGUAAUGGUAACGCGUCUCCCUCCUACGGAGAAGACUGCGGGUUCGAGUCCUGUACGGAUCG [A37C C62U A70U] | ≤ 0.5 |
| GAUCCGUUGGCGUAAUGGUAACGCGGCUCCCUCCUAAGGAGAAGACUGCGGGUUCGAGUCCCGUACGGAACG [U2A U26G] | 0.821 |
| GUUCCGUUGGGGUAAUGGUAACGCGUCUCCCUCCUGAGGAGAAGACUGCGGGUUCGAGUCCCGUACUGCACG [C11G A36G G67U A69C] | ≤ 0.5 |
| GUUCAGUUGGCGUAAUAGUAACGCGUCUCCCUCCUAAGGAGGAGACUGCGGGUUCGAGUCCCGUACGGAACG [C5A G17A A42G] | 0.555 |
| GUUCUGUUGACGUAAUGGUAACGCGUCUCCCUCCUAAGGAGAAGACUGCGGGUUCGAGUCCCGUACGGGACG [C5U G10A A69G] | ≤ 0.5 |
| GUUCCGUUGGCGUAAUGGUACCGCGUCUCACUCCUAAGGAGAAGACUGCGGGUUCGAGUCCCGUACGGAACG [A21C C30A] | 0.802 |
| GUUCCGUUGGCGUAAUGGUAACGUGUCUCCCUCUUAAGGAGAAGACUGCGGGUUCCGGUCCCGUACGUAACG [C24U C34U G56C A57G G68U] | ≤ 0.5 |
| GUUGCGUUGGCGUAAUGGUAACGCGUCUCCCUCUUAAGGAGAAGACUGAGGGUUCGAGUCCCGUACGCAACG [C4G C34U C49A G68C] | ≤ 0.5 |
| GUUCCGUUGGCGUGAUGGUAACGCGUCUCCCUCCUAAGGAGAAGACUGCGGGUUUGAGUCCCGUACGGAACG [A14G C55U] | 0.553 |
| GUUCCGUUGGGGUAAUGGUAACGCGUCUCCCGCCUAAGGAGAAGACUGCGGGUUCGCGUCCUGUACGGAACG [C11G U32G A57C C62U] | 0.643 |

| Variant | yeast fitness |
| --- | --- |
| GUUCUGUUGGCGUAAUGGUUACGCGUCUCUCUCCUAAGGAGAAGAUGGCGGGUUCGAGUCCCGUACGGAACG [C5U A20U C30U C46U U47G] | ≤ 0.5 |
| GUUCCGUUCGCGUAACGGUAACGCGUCUCUCUCCUAAGGAGAAGACUGCGGGUUCGAGUCCCGUGCGGAACG [G9C U16C C30U A65G] | ≤ 0.5 |
| GUUUCGUUGGCGUAAUGGUAACGCAUCUCCCUCCUAAGGAAAAGACUGCGGGUUCCAGUCCCGUCCGGAACG [C4U G25A G41A G56C A65C] | ≤ 0.5 |
| GUUCCGUUGGCGUAAUGGUAACGAGUCCCCCUCCUAAGGAGAAGACUGCGGGUUCGAGUCCCGCAUGGAACG [C24A U28C U64C C66U] | ≤ 0.5 |
| GUUCCGUUGGCGUAAUGGUAACGCGUCUCCCACCUAAGGAGAAGACUGCGGGUUCCAGUCCCGUACGGUACG [U32A G56C A69U] | 0.53 |
| GUUCCGUUGGCGUUAUGCUAACGCGUCUCCCUCCGAAGGAGAAGACUGAGGGUUCGAGUCCCGUACGAAACG [A14U G18C U35G C49A G68A] | 0.59 |
| GUUCCAUUGGCGUAAUGGUAACGCGUCUCCAUCCUAAGGAGAAGACCGCGGGUUCGAGUCCCGUACAGAACG [G6A C31A U47C G67A] | ≤ 0.5 |
| GUUCCGUUGGCGUAAUGGUAAGGCGUCUCCGUCCUAAGGAGAAGACUGCGGCUUCGAGUCCCGUACGGAACG [C22G C31G G52C] | ≤ 0.5 |
| GUUCUGUUGGCGUAAUGGUAAGGCGUCUCUCUGCUAAGGAGAAGACUGCGGGUUCGAGUCCCGUACGGAACG [C5U C22G C30U C33G] | ≤ 0.5 |
| GUUCCGUUGGCGUAAUGGUAACGCAUCUCCCUCCUACGGAGAAGACUGCGGGUUCGAGUCCUGUACGGAACG [G25A A37C C62U] | 0.924 |
| GUUCAGUUGGCGUAAUGGUAACGCGUCUCCCUCUUCAGGCGAAGACUGCGGGUUCGAGUCCCGUACGGAACG [C5A C34U A36C A40C] | ≤ 0.5 |
| GUUCCGUUGGCCUAAAGGUAACGCGUCUCCCUCCUAAGGAGAAGACUGCGGGUUCGAGUGUCAUACGAAACG [G12C U16A C60G C61U G63A G68A] | ≤ 0.5 |
| GUUCGGUUGGCGUAGUGGUAACGCGUCUCCCUCCUAAGGAGCAGACUGCGGGUUCGAGUCCCGUACGGAACG [C5G A15G A42C] | 0.544 |
| GUUACGUUGGCGUAAUGGUAACCCGUCUCCCUCCUAAGGAGAAGACUGCGGGUUCGAGUCCCGUGCGGAACG [C4A G23C A65G] | 0.569 |
| GUUCCGUUGGGAUAAUGGUAACGAGUCUCGCUCCUAAGGAGAAGAUUGCGGGUUCGAGUCCCGUAGGGAACG [C11G G12A C24A C30G C46U C66G] | 0.585 |
| GUUCCGUUGGCGUAAUGCUAACGCGUCUCCCUCCUAAGGAGAAGACUGCGGGUUCGGGACCUGUACGGAACG [G18C A57G U59A C62U] | ≤ 0.5 |
| GUUCUGUUGGGGUAAUGGUAACGCGUCUCCUUCCUAAGGACAAGACUGCGGGUGCGAGUCCCGUACGGAACG [C5U C11G C31U G41C U54G] | 0.746 |
| GUUCCGUUGGCGUAAUGGUAACGCGUCUCCCUCAUAAGGAGAAGAGUGCGGGUUCGAGUACCGUACGGAACG [C34A C46G C60A] | ≤ 0.5 |
| GUUCCGUGGGCGUAAUGGUAACGCGUCUCCCCCGUAAGGAGAAGACUGCGGGUUCGAGUCCCGUACGAAACG [U8G U32C C34G G68A] | 0.598 |
